Screening data from PubChem BioAssay.
TRPC4 act: activators of mouse TRPC4 channel. HEK293 TRPC4beta/mu-opioid, Fluo4 calcium fluorescence; hits give high values. 0.49% of 310,000 active. B-score at 10 µM. Q9QUQ5;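 active = B-score above 5 SD of library B-scores, and initial fluorescence ratio not above library mean plus 5 SD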;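 note: positive B-score marks a calcium rise read as TRPC4 activation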
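Assay system – TRPC4beta and mu-opioid receptor HEK293 stable cells · Measured by – Fluo4 fluorescence, kinetic · Schedule – dye loading 45 min room temperature, 110 s kinetic read · Read-out – B-scored integrated calcium fluorescence ratio · Controls – buffer and maximal DAMGO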
TRPC6 inhibitor: inhibitors of mouse TRPC6 channel | HEK293-TRPC6, membrane potential dye, ACh-evoked depolarization; hits give low values | B-score at 10 µM | 1.1% of 310,000 active;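 active = B-score under library mean minus 3 SD, initial fluorescence not abnormally high, positive integrated signal ratio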;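 note: B-score derived from integrated fluorescence ratio over the kinetic read; more negative B-score means stronger inhibition of depolarization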
TRPC4 block: TRPC4 (mouse) channel inhibition; HEK293 TRPC4beta/mu-opioid, DAMGO-evoked Fluo4 calcium flux; hits give low values; 0.39% of 300,000 active; AID 2247; B-score at 10 µM; Q9QUQ5;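 active = B-score over 3 SD under the library average, no early fluorescence shift, positive overall ratio signal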
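Assay system: TRPC4beta/mu-opioid receptor HEK293 cell line; compound dosing: single concentration per test compound; detection: Fluo4 Ca2+ flux fluorescence; evaluation: per-well B score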
TRPC4 potent: allosterically enhances the mouse TRPC4 cation channel. HEK293 TRPC4beta/mu-opioid, DAMGO EC20, Fluo-4 Ca2+ flux; hits give high values. B-score at 10 µM. 0.42% of 310,000 active. AID 2227;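 active = B-score of calcium response area above 5 SD of library B-scores, with initial fluorescence ratio within 5 SD of library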
TRPC6 activator: activates the mouse TRPC6 cation channel. B-score at 10 µM. HEK293-TRPC6 membrane potential dye fluorescence; hits give high values. AID 2550. 0.13% of 310,000 active;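 active = B-score of the integrated fluorescence ratio above library mean plus 3 SD, and starting fluorescence ratio within library mean plus 5 SD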;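 note: higher score means more depolarization so channel activation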
Large screens that a line does not name were inactive. This is a sample that favours compounds with a hit; in the whole collection about 2.3% have one here.

CC(C)c1ccccc1OCCCCCN1CCOCC1	TRPC4 potent 13
Fc1ccc(C(c2nnnn2Cc2ccco2)N2CCN(C3CCCCC3)CC2)cc1 (stereo not drawn)	TRPC4 act 196
Cc1ccc(Cl)cc1NC(=O)CNCC(c1ccccc1)N(C)C (stereo not drawn)	TRPC4 act 118
CCOc1ccc(NC(=O)C2C(c3ccccc3)C2(Cl)Cl)cc1 (stereo not drawn)	none
CC(C)(C)c1cc(C(=O)NCc2cc(F)cc3c2OCOC3)n(Cc2ccccc2)n1	TRPC4 potent 13
CN1CCN(CCC(=O)N2c3ccccc3Sc3ccc(Cl)cc32)CC1	none
CCOC(=O)C1(CCCc2ccccc2)CCN(Cc2cnc(C)s2)CC1	TRPC4 act 74
CN1CCN(c2ccccc2NC(=O)c2ccc(-c3ccc(Cl)c(Cl)c3)o2)CC1	none
O=C(NCc1cn(-c2ccccc2)nc1-c1ccccc1)c1cccc([N+](=O)[O-])c1	none
CN1CCN(S(=O)(=O)c2cc(Cl)c(Cl)cc2Cl)CC1	TRPC4 act 51
COc1nc(-c2cccc([N+](=O)[O-])c2)nc2ccccc12	none
O=C(CN1CCN(S(=O)(=O)c2ccc3ccccc3c2)CC1)Nc1ccc2c(c1)CCC2	none
COc1ccc(CN2CCC(N(CCc3ccccc3)Cc3ccccc3)CC2)c(OC)c1	TRPC4 act 143
O=C(N/N=C/c1cccc(F)c1)NC1CCCCC1	TRPC4 potent 12
COc1ccccc1CCNC(=O)CCn1c(=O)c2cccn2c2ccc(F)cc21	none
O=C(Nc1ccc(F)cc1)Nc1nnc(Cc2ccccc2F)s1	none
O=C(COC(=O)c1ccccc1C(=O)N1CCN(c2ccccc2)CC1)Nc1ccc(F)cc1	TRPC4 potent 17
CC#CC(=O)NC1CCCN(C2Cc3ccccc3C2)C1 (stereo not drawn)	none
Cc1onc(-c2c(F)cccc2Cl)c1C(=O)Nc1c(C)n(C)n(-c2ccccc2)c1=O	none
CC(Oc1ccc(Cl)cc1Cl)c1nc(-c2ccc(NC(=O)c3cccnc3)cc2)no1 (stereo not drawn)	none
Cc1cccc(C(=O)OC2CCCN(C)C2)c1C (stereo not drawn)	TRPC4 act 95
CC1=NN(c2ccccc2)C(=O)/C1=C\c1c(C)[nH]n(-c2ccccc2)c1=O	none
CCOc1ccc(OCC(O)CNC2CCN(Cc3ccccc3)CC2)cc1 (stereo not drawn)	TRPC4 act 108, TRPC4 block -6
COC(=O)c1sc(NC(=O)c2cc(-c3ccccc3)nc3ccccc23)c(C#N)c1C	TRPC4 potent 13
O=c1ccc2cc(S(=O)(=O)Nc3ccc(Br)cc3)ccc2o1	none
c1ccc(CN2CCN(Cc3c[nH]c4ccccc34)CC2)cc1	TRPC4 block -6
Cc1cccc(C(=O)NC(=S)NNC(=O)c2ccc(Cl)cc2)c1	none
Cc1ccc(NS(=O)(=O)c2cc(C(=O)NCc3ccccn3)ccc2Cl)cc1C	TRPC4 potent 11
Cc1cc(Nc2cccc(O)c2)c2ccccc2n1	TRPC4 block -5
O=C(NC(=S)Nc1ccccc1)c1ccc(Br)o1	none
CCCN(CCC)CCNC(=S)Nc1ccc2nc3n(c(=O)c2c1)CCCCC3	TRPC4 act 88
COc1ccccc1N1CCN(C2CCCN(S(=O)(=O)c3ccccc3)C2)CC1 (stereo not drawn)	TRPC4 block -6
C=CCn1c(SCC(=O)c2ccc(NS(=O)(=O)c3ccccc3)cc2)nnc1-c1cccs1	TRPC4 potent 18
Cc1ccc(NC(=O)c2cc(N3C(=O)C=CC3=O)ccc2N2CCOCC2)cc1	TRPC4 block -6
N/C(=N\OC(=O)COc1ccc2ccccc2c1)c1ccncc1	none
CN1CCN(Cc2c(C(=O)N/N=C/c3cccc(Br)c3)nnn2-c2nonc2N)CC1	TRPC4 act 43
CCCC[C@@H]1CNCCN1CCc1cc(C(F)(F)F)cc(C(F)(F)F)c1	none
O=C(CCN1C(=O)c2ccccc2S1(=O)=O)Nc1cccc(F)c1	none
O=C(N/N=C/c1ccccc1OC(F)F)NC1CCCCC1	none
COC(=O)C(Cc1ccccc1)NC(=O)CNC(=O)c1ccc(Br)cc1 (stereo not drawn)	none
CC(=O)N(c1ccc(Cl)cc1)c1c[nH]c2ccccc12	TRPC4 block -6
CCOC(=O)c1cnc2ccccc2c1NCc1ccco1	TRPC4 block -6
O=C(NCc1ccccc1)C1CCCN(S(=O)(=O)c2cccc3nsnc23)C1 (stereo not drawn)	none
